This passage reports Activity, inhibition and Kd results from ChEMBL document CHEMBL5705891, “Small-molecule kinase inhibitors provide insight into Mps1 cell cycle function” (Nat Chem Biol, 2010).

One assay concerns HeLa S3. The assay is described as follows: Reversal of nocodazole-induced mitotic arrest in human HeLa S3 cells expressing histone H2B-GFP assessed as nuclear envelope reassembly at 10 uM measured for 20 to 60 mins by immunofluorescence analysis. The assay is classed as functional, cell-based. The following applies: time 20-60 min.
For assay [1], the target named is Dual specificity protein kinase CLK1 (Homo sapiens, UniProt P49759). The assay is described as follows: Inhibition of CLK1 (unknown origin) assessed as residual enzyme activity at 10 uM by Ambit kinase binding assay relative to control.
In assay [2] the target is Protein-tyrosine kinase 2-beta (Homo sapiens, UniProt Q14289). The assay is described as follows: Inhibition of PTK2B (unknown origin) assessed as residual enzyme activity at 10 uM by Ambit kinase binding assay relative to control.
Sequence of Protein-tyrosine kinase 2-beta (Q14289 whole entry, looked up): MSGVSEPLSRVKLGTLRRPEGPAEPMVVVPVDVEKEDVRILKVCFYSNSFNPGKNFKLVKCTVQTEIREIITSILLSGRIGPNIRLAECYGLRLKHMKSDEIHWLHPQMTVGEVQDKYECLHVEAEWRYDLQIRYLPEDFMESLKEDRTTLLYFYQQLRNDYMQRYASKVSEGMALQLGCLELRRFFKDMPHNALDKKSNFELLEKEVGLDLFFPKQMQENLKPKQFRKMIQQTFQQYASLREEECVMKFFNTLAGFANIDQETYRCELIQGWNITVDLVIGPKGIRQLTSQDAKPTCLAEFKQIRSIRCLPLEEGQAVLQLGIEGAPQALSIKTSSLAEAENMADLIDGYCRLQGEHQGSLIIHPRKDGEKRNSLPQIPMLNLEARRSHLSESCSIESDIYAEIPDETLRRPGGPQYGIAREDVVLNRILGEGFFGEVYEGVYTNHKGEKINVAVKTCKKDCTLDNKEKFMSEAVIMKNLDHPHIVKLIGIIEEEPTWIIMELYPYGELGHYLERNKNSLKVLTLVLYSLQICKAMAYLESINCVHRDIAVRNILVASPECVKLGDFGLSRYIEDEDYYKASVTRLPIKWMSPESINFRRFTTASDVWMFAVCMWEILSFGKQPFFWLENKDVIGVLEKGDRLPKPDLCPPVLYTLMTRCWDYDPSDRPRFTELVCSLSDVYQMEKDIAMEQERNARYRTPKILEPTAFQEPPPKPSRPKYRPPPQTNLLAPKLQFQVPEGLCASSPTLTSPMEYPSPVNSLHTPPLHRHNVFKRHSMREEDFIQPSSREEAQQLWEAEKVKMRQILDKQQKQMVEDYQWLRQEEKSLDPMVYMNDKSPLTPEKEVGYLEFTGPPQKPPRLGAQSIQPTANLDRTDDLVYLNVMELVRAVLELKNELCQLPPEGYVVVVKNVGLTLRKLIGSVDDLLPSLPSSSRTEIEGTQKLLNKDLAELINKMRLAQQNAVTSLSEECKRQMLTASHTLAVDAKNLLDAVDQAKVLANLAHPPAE
The target in assay [3] is T1, Activated CDC42 kinase 1 (Homo sapiens, UniProt Q07912). The assay is described as follows: Inhibition of TNK2 (unknown origin) assessed as residual enzyme activity at 10 uM by Ambit kinase binding assay relative to control.
Target sequence in this assay (Q07912 whole entry, looked up): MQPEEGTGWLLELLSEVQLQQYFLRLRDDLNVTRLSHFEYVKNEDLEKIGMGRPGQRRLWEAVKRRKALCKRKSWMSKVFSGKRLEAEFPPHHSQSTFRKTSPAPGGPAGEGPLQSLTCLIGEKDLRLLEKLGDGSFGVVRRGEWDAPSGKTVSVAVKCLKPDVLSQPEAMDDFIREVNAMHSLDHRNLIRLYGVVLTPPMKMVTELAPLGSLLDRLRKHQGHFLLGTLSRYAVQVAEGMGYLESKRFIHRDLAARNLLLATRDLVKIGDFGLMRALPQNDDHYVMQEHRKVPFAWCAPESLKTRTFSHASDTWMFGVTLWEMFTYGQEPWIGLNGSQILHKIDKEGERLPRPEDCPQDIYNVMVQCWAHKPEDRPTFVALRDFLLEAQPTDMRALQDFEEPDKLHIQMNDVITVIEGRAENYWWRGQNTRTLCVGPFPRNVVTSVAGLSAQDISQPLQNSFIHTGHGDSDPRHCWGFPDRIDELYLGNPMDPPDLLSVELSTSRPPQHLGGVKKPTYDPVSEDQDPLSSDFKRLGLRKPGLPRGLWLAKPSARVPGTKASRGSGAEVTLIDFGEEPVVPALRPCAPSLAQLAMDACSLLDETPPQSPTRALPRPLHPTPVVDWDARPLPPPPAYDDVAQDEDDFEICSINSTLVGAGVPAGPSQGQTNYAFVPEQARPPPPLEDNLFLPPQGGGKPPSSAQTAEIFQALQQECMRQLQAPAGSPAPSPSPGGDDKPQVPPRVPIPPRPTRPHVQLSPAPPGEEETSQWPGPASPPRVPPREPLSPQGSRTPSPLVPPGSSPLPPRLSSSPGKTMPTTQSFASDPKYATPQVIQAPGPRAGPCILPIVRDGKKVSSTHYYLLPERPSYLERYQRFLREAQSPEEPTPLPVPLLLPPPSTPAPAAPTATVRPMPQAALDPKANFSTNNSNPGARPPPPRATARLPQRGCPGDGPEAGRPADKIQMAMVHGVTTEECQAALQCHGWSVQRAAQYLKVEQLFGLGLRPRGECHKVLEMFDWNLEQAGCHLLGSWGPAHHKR
In assay [4] the test system is U2OS. Description: Reversal of s-trityl cysteine-induced mitotic arrest in human U2OS cells assessed as accumulation of 4N phosphorylated Histone H3-negative cells incubated for 16 hrs by flow cytometry. The assay is classed as functional, cell-based. The following applies: dose 5-10 µM.
For assay [5], the system named is U2OS. The assay is described as follows: Reversal of paclitaxel-induced mitotic arrest in human U2OS cells assessed as Ser10 phosphorylated Histone H3-positive 4c population at 5 uM incubated for 16 hrs by flow cytometry (reference value: 25 %). The assay is classed as functional.
For assay [6], the system named is U2OS. The assay is described as follows: Initiation of anaphase in human U2OS cells expressing histone H2B-GFP measured for 60 mins by fluorescence time-lapse microscopy. Format: functional, cell-based. The following applies: dose 5-10 µM. Summed up:
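U2OS H2B-GFP cells were given DMSO or inhibitor and imaged by fluorescence time-lapse at 37°C, 5% CO₂, one frame every 2 min. NEBD-to-anaphase time was scored for 100 cells per population and plotted as cumulative percentage initiating anaphase.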

Assay [7] deals with U2OS. Description: Induction of aneuploidy in UTRM10 cells (unknown origin) expressing LAP-tagged Mps1 M602Q mutant at 5 uM treated for 48 hrs by FACS analysis. The assay is classed as functional, cell-based. The method, boiled down:
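UTRM10 cells expressing RNAi-resistant LAP-Mps1 WT or M602Q were treated with compound or DMSO for 48 h, then DNA content was analysed by FACS.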

Assay [8] concerns UTRM10. The assay is described as follows: Upregulation of phosphorylated histone H3 level in UTRM10 cells (unknown origin) upto 1 uM by immunoblot analysis. Format: functional, cell-based.
Assay [9] has as its system UTRM10. Description: Induction of aneuploidy in UTRM10 cells (unknown origin) expressing LAP-tagged Mps1 M602Q mutant co-transfected with H2B-EYFP at 10 uM by time-lapse microscopy. Format: functional, cell-based. The method, boiled down: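 UTRM10 LAP-Mps1 cells transfected with H2B-EYFP were treated and imaged by time-lapse in a heated chamber (37°C, 5% CO2).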
Assay [10] in a line: Inhibition of Mps1 in Potoroo PTK2 cells expressing EyFP-tagged human Mad2 assessed as decrease in Mad2 recruitment to kinetochore at 10 uM incubated for 1 hr by fluorescence based imaging analysis relative to control. Further details: species or system Pt K2. The settings on record: Potorous tridactylus. Summed up:
(§1)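 PtK2 (male Potorous tridactylus kidney) cells stably expressing human Mad2-EYFP, cultured in Advanced MEM with 2% FBS. Cells were pretreated 1 h with 10 μM inhibitor or DMSO, then given DMSO or nocodazole (200 ng·ml⁻¹). Time-lapse imaging ran at 37°C from NEBD. Kinetochore Mad2-EYFP density was background-corrected and normalized. N=20–29 cells; 95% CI; Student's t test.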

Assay [11] can be described thus: Inhibition of Mps1 in nocodazole-treated Potoroo PTK2 cells expressing EyFP-tagged human Mad2 assessed as decrease in Mad2 recruitment to kinetochore at 10 uM incubated for 1 hr by fluorescence based imaging analysis relative to nocodazole. Set-up: species or system Pt K2. The following applies: Potorous tridactylus. The method, boiled down: as §1

The test system of assay [12] is U2OS. Description: Induction of premature entry into anaphase in thymidine-treated human U2OS cells expressing H2B-GFP and Plk4 overexpression assessed as fragmentary divisions into multiple daughter cells measured for 30 mins by time lapse imaging analysis relative to control. Format: functional, cell-based. Summed up:
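Doxycycline-inducible Plk4 U2OS cells expressing H2B-GFP were blocked with thymidine for 18 hrs and released into doxycycline (2 μg·ml⁻¹) for 10 hrs. A second 18-hr thymidine block followed, then release for 6 hrs before 5 μM inhibitor, with or without Plk4 induction. Cells were imaged by time-lapse at 37°C, 5% CO₂, timed from NEBD, and bipolar versus multipolar anaphases were scored. Values are mean ± SD of 3 independent experiments.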

Assay [13] has as its system HeLa. The assay is described as follows: Antiproliferative activity against human HeLa cells at 10 uM incubated for 4 days by Syto60 staining based assay. Format: functional, cell-based. The settings on record: time 4.0 day. Summed up:
(§2)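 Proliferation read by Syto60 nucleic acid stain fluorescence (excitation 635 nm, emission 695 nm) after treatment for up to 96 h. Each time point normalized to its DMSO control. Mean ± SD from 4 independent experiments. Cells kept at 37°C, 5% CO2 in 10% FBS-supplemented medium.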

The subject of assay [14] is HCT-116. Description: Antiproliferative activity against human HCT-116 with p53+/+ cells at 10 uM incubated for 4 days by Syto60 staining based assay. The settings on record: time 4.0 day. Format: functional, cell-based. Summed up: as §2
Assay [15] concerns HCT-116. The assay is described as follows: Antiproliferative activity against human HCT-116 with BAX-/- cells at 10 uM incubated for 4 days by Syto60 staining based assay. Format: functional, cell-based. The settings on record: time 4.0 day. Summed up:
as §2

Assay [16] deals with HeLa. Description: Antiproliferative activity against human HeLa cells assessed as loss of clonal survival upto 10 uM incubated for 10 days by crystal violet staining based assay. The assay is classed as functional, cell-based. The following applies: time 10.0 day. The method, boiled down: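 Colony outgrowth: cells plated at 200 cells per 60-mm dish, exposed to compound or DMSO vehicle and stained with crystal violet after 10 days. HCT116 grown in McCoy's 5A; A549 and HeLa in DMEM; hTERT-RPE1 in DMEM/F-12. All media had 10% FBS and penicillin/streptomycin, 37°C, 5% CO2. Quantified from 3 independent experiments, mean + SD, Student's t test.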

Assay [17] concerns the target T1, Activated CDC42 kinase 1. Description: Binding affinity to TNK2 (unknown origin) assessed as dissociation constant by Ambit kinase binding assay.
Target sequence in this assay (Q07912 whole entry): as the sequence (Q07912 whole entry, looked up) above
The target of assay [18] is Calcium/calmodulin-dependent protein kinase kinase 2 (Homo sapiens) (UniProt Q96RR4). The assay is described as follows: Inhibition of CAMKK2 (unknown origin) assessed as residual enzyme activity at 10 uM by Ambit kinase binding assay relative to control.
Sequence of Calcium/calmodulin-dependent protein kinase kinase 2 (Homo sapiens) (Q96RR4 2-588 limits assumed): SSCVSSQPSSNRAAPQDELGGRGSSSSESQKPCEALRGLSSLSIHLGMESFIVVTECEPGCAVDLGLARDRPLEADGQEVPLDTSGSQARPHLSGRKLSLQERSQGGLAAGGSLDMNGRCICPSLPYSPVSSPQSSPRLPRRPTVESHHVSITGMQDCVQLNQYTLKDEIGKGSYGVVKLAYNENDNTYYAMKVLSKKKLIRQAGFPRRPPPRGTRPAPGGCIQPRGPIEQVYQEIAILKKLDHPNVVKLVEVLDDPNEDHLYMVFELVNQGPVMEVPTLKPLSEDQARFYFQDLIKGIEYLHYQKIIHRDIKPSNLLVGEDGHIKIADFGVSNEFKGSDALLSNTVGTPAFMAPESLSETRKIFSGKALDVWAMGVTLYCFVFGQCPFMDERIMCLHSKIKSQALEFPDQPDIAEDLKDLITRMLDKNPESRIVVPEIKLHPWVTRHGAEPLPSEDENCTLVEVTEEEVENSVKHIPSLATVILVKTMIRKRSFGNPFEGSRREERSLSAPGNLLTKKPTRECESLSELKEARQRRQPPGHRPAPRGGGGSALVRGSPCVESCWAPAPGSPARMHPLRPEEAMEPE
The target of assay [19] is Leukocyte tyrosine kinase receptor (Homo sapiens, UniProt P29376). The assay is described as follows: Inhibition of LTK (unknown origin) assessed as residual enzyme activity at 10 uM by Ambit kinase binding assay relative to control.
For assay [20], the target named is Serine/threonine-protein kinase 38-like (Homo sapiens) (UniProt Q9Y2H1). The assay is described as follows: Inhibition of NDR2 (unknown origin) assessed as residual enzyme activity at 10 uM by Ambit kinase binding assay relative to control.
Sequence of Serine/threonine-protein kinase 38-like (Homo sapiens) (Q9Y2H1 2-464 limits assumed): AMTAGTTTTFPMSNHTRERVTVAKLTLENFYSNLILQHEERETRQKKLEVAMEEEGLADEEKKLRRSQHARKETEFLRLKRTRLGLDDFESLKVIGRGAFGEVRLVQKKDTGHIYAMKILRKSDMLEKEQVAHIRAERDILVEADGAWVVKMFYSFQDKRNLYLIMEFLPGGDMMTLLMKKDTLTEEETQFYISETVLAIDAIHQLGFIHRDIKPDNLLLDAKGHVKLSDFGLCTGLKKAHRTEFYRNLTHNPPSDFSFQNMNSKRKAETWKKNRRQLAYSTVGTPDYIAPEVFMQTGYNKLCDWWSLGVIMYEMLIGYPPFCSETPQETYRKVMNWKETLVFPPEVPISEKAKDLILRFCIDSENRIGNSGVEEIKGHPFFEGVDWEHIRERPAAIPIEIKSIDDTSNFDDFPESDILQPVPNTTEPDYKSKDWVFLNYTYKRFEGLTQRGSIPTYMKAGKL
In assay [21] the target is Serine/threonine-protein kinase Nek2 (Homo sapiens) (UniProt P51955). Description: Inhibition of NEK2 (unknown origin) assessed as residual enzyme activity at 10 uM by Ambit kinase binding assay relative to control.
Sequence of Serine/threonine-protein kinase Nek2 (Homo sapiens) (P51955 whole entry, the tested form may be a part): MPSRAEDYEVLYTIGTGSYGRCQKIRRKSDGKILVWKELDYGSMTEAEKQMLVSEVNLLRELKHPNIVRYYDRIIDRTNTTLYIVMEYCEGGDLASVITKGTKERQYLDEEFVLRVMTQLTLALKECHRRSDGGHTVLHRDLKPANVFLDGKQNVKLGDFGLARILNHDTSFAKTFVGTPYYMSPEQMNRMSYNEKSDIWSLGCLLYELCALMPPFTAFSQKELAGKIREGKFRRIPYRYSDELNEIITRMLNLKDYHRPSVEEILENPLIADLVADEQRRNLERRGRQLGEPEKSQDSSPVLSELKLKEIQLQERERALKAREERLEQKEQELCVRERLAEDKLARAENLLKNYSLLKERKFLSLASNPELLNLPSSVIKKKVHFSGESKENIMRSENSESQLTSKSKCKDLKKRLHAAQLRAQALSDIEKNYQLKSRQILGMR
Assay [22] concerns the target Ribosomal protein S6 kinase alpha-4 (Homo sapiens) (UniProt O75676). Description: Inhibition of RPS6KA4 kinase domain 2 (unknown origin) assessed as residual enzyme activity at 10 uM by Ambit kinase binding assay relative to control.
For assay [23], the target named is Tyrosine-protein kinase Tec (Homo sapiens) (UniProt P42680). The assay is described as follows: Inhibition of TEC (unknown origin) assessed as residual enzyme activity at 10 uM by Ambit kinase binding assay relative to control.
Sequence of Tyrosine-protein kinase Tec (Homo sapiens) (P42680 whole entry): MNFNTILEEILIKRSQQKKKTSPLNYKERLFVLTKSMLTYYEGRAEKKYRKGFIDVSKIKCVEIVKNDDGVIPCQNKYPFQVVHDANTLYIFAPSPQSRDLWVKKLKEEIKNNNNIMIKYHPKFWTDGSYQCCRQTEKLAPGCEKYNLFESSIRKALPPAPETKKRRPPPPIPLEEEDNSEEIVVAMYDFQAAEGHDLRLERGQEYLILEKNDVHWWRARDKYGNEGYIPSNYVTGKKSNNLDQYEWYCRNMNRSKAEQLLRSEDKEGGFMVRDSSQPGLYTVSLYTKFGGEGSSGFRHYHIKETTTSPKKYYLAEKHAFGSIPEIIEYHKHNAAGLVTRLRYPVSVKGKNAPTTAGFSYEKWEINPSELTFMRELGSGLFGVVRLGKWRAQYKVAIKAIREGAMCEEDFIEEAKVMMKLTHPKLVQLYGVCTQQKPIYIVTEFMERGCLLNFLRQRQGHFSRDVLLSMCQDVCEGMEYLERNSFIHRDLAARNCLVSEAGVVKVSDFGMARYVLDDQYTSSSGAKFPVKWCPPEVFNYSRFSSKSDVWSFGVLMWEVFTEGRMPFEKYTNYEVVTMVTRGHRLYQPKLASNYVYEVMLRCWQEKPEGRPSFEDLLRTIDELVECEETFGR

SMILES strings stand for the structures. The source made the active and inactive calls. The rule behind the calls is not given here.

Sequence of Ribosomal protein S6 kinase alpha-4 (Homo sapiens) (O75676 whole entry, looked up, the tested form may be a part): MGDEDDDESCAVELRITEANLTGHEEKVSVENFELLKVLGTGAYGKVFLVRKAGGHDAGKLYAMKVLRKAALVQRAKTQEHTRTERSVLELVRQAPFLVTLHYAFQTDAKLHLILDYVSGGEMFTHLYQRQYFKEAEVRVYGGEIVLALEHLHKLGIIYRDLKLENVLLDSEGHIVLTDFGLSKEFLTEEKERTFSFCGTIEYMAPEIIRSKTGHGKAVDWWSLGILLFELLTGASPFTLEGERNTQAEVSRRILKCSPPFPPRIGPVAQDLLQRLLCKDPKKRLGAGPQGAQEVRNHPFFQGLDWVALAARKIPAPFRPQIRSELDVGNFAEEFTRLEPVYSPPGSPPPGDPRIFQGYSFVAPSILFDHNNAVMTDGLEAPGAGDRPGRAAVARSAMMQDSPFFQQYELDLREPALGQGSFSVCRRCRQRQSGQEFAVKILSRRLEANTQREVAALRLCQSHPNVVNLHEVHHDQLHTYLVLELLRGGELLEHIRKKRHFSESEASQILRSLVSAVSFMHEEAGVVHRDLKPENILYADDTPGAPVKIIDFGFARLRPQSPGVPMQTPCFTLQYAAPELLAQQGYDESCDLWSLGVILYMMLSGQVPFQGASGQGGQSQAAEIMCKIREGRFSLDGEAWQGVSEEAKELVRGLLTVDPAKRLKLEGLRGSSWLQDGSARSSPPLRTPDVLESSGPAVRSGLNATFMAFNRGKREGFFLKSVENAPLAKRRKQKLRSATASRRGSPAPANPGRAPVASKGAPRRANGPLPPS

As for `COc1cc(N2CCC(O)CC2)ccc1Nc1cc(Nc2ccccc2S(=O)(=O)C(C)C)c2cc[nH]c2n1`, the outcome in the assay with HeLa S3, in the assay on U2OS [7], with UTRM10 [8], in the assay with U2OS [12], in the assay with HeLa [13] and with HCT-116 [14] was Active. The result in the assay on HCT-116 [15] and in the assay with HeLa [16] was Active. The Activity in assay [1] was 17%; in [2] it was 0.1%; on Activated CDC42 kinase 1 [3], 14%; with U2OS [4] it was “Dose-Dependent Effect”; with U2OS [5], 15%; with U2OS [6], “Dose-Dependent Effect”. For the same compound, in the assay with UTRM10 [9], the result was inactive. Further, the inhibition at 10 µM in assay [10] amounted to 80%; in assay [11], 70%. Besides, the Kd at Activated CDC42 kinase 1 [17] turned out to be 3.1 µM.

On to `O=C1c2ccccc2-c2n[nH]c3cccc1c23`, for which the Activity is 26% in assay [18]; 32% in assay [19]; 28% in [20]; 27% in [21]; 3.4% in [22]; 28% in [23].
